KDM4C inh: inhibitors of human demethylase GASC-1 KDM4C; inhibition, % at 12.5 µM; hit rate 0.15% among 96,000; GST-KDM4C 2-372, H3K9me3 peptide, LANCE TR-FRET; AID 720574; Q9H3R0;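 active = mean replicate inhibition above about 25%, with at least 55% of replicates also reaching it, limit read from the data, passing the limit was not always enough; inconclusive = only one of those two conditions met; inactive = neither condition met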
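Assay system: GST-GASC-1 enzyme fragment 2-372 | Amount: 10 nM enzyme | Medium: HEPES buffer, pH 7.5, plus ascorbate | Reagent: H3K9me3 peptide substrate, Fe(II), 2-oxoglutarate | Doses: Single-point compound screen | Incubation: 30 min demethylation and 1 h detection at room temperature | Measured by: LANCE TR-FRET, excitation 340 nm, emissions 618 and 671 nm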
IDH1 R132H inh: IDH1 R132H (human) inhibition | AID 624101 | inhibition, % at 10 µM | IDH1 R132H reductase, diaphorase/resazurin fluorescence, 60 min | hit rate 0.18% among 70,000 | O75874; in the data active = inhibition above about 34%; inconclusive = no clear call, values can overlap the other calls; inactive = below about 11%
Target sequence (O75874 whole entry R132H): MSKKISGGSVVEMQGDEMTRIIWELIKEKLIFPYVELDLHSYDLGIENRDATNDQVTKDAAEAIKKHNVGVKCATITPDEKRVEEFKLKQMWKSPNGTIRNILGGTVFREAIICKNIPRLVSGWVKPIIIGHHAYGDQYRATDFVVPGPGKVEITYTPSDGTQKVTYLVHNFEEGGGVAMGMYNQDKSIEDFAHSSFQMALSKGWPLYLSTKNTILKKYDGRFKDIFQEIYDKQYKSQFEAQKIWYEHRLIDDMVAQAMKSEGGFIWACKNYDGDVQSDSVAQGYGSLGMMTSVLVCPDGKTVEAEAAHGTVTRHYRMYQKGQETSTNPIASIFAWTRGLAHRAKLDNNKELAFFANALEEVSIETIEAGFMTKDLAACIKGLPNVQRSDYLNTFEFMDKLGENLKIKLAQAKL
Pf Dd2 inh: blocks growth of Plasmodium falciparum Dd2 parasites | P. falciparum Dd2 growth, SYBR Green, 72 h; active compounds read low | activity change, % at 10 µM | AID 1159554 | hit rate 2.3% among 94,000; in the data active = activity change below about -80%; inconclusive = no clear call, values can overlap the other calls
T cruzi growth-1: T. cruzi proliferation inhibition; T. cruzi beta-gal in NIH3T3, GalScreen luminescence, 90 h; inhibition, % at 8.34 µM; hit rate 5.9% among 77,000; AID 624255;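 active = mean inhibition above about 93%, with at least 55% of replicates each passing it, limit read from the data, passing the limit was not always enough; inconclusive = only one of those two conditions holds; inactive = neither condition holds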
T cruzi growth-2: Trypanosoma cruzi proliferation inhibition. hit rate 72% among 5,600. T. cruzi beta-gal in NIH3T3, GalScreen luminescence, 90 h. shares compounds with T cruzi growth-1. inhibition, % at 8.35 µM;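 active = mean replicate inhibition above about 95% and at least 55% of replicates individually reaching it, limit read from the data; inconclusive = only one of the two criteria is met; inactive = neither criterion is met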
T cruzi growth-3: blocks T. cruzi growth in NIH3T3 host cells. shares compounds with T cruzi growth-1. hit rate 21% among 5,600. T. cruzi beta-gal in NIH3T3, GalScreen luminescence, 90 h. inhibition, % at 2.09 µM. AID 651740;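 active = mean inhibition above about 95%, with at least 55% of replicates also reaching it, limit read from the data; inconclusive = meets just one of the two conditions; inactive = meets neither condition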
NIH3T3 tox: cytotoxicity in mouse NIH/3T3 fibroblasts | hit rate 14% among 5,600 | shares compounds with T cruzi growth-1 | AID 651742 | cytotoxicity (signal decrease), % at 8.35 µM | NIH/3T3 viability, CellTiter-Glo ATP luminescence, 90 h;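 active = mean signal decrease across replicates above about 35% based on untreated-well scatter, with enough replicates individually passing, limit read from the data; inconclusive = no rule stated though some were filed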
3T3 cytotox 2: cytotoxicity in mouse NIH/3T3 fibroblasts | hit rate 56% among 5,600 | inhibition, % at 24.9 µM | shares compounds with T cruzi growth-1 | AID 651744 | NIH/3T3 viability, CellTiter-Glo ATP luminescence, 90 h;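 active = mean loss of cell viability signal at or above a set limit, and enough replicates individually reaching it; inconclusive = meets only the mean limit or only the replicate share; inactive = meets neither condition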
Each line names hits and unclear results; the compound was inactive in the other large screens (follow-up assays come after a bar, where shown); ! = a repeat was not active. Only some compounds are listed: those with a hit (about 5.8% of all), similar ones and a draw of the others.

Cc1cccc(S(=O)(=O)N2CCCCN3[C@H](CO)[C@@H](c4ccc(C#CC5CC5)cc4)[C@H]3C2)c1	none (no result: IDH1 R132H inh)
O=C(C[C@H]1C[C@@H]2c3cc(NC(=O)Nc4ccccc4)ccc3O[C@@H]2[C@@H](CO)O1)NC1CCCC1	none
COc1ccccc1C#Cc1ccc2c(c1)O[C@H](CN(C)Cc1ccccc1)[C@@H](C)CN([C@@H](C)CO)S2(=O)=O	T cruzi growth-1 121 | T cruzi growth-2 99 | T cruzi growth-3 111 | NIH3T3 tox inactive | 3T3 cytotox 2 99
C/C=C/c1ccc2c(c1)O[C@@H](CN(C)Cc1ccccc1)[C@@H](C)CN([C@H](C)CO)S2(=O)=O	none
O=C(C[C@@H]1CC[C@@H]2[C@H](COC[C@@H](O)CN2Cc2ccccc2F)O1)NCc1ccccc1F	none (no result: IDH1 R132H inh)
CN(C)CC(=O)N1CCCCN2[C@H](C1)[C@@H](c1ccc(-c3cccnc3)cc1)[C@@H]2CO	none (no result: IDH1 R132H inh)
O=C(CSc1nnc(-c2ccc(Cl)cc2)n1-c1ccccc1)Nc1cccc(Cl)c1Cl	none (no result: KDM4C inh, Pf Dd2 inh, T cruzi growth-1)
O=C(C[C@@H]1CC[C@@H]2[C@H](COC[C@H](O)CN2C(=O)Nc2ccc(Cl)c(Cl)c2)O1)NCc1ccc(Cl)c(Cl)c1	T cruzi growth-1 107 (no result: IDH1 R132H inh) | T cruzi growth-2 100 | T cruzi growth-3 inactive | NIH3T3 tox 43 | 3T3 cytotox 2 103
O=S(=O)(Cc1ccccc1)N1CCCCN2[C@H](CO)[C@H](c3ccc(-c4ccc(F)cc4)cc3)[C@@H]2C1	T cruzi growth-1 100 (no result: IDH1 R132H inh) | T cruzi growth-2 99 | T cruzi growth-3 inactive | NIH3T3 tox inactive | 3T3 cytotox 2 105
COc1ccc(NC(=O)Nc2ccc3c(c2)[C@@H]2C[C@@H](CC(=O)NCCc4ccccc4)O[C@@H](CO)[C@@H]2O3)cc1	T cruzi growth-1 179 | T cruzi growth-2 111 | T cruzi growth-3 105 | NIH3T3 tox inactive | 3T3 cytotox 2 inactive
C[C@@H]1CN([C@H](C)CO)C(=O)c2cc(NS(=O)(=O)c3ccc(F)cc3)ccc2O[C@H]1CN(C)C(=O)Nc1ccc2c(c1)OCO2	none
CN(C)C(=O)c1ccc(-c2ccc([C@H]3[C@@H](CO)N4CCCCN(S(C)(=O)=O)C[C@H]34)cc2)cc1	none (no result: IDH1 R132H inh)
CCCC#Cc1ccc([C@@H]2[C@H]3CN(Cc4ccncc4)CCCCN3[C@H]2CO)cc1	T cruzi growth-1 inconclusive (no result: IDH1 R132H inh) | T cruzi growth-2 96 | T cruzi growth-3 inactive | NIH3T3 tox 37 | 3T3 cytotox 2 106
O=C(c1ccccc1)N1CC[C@@H]2[C@H](CO)Nc3ccc(C#Cc4ccccc4F)cc3[C@@H]21	T cruzi growth-1 105 (no result: IDH1 R132H inh) | T cruzi growth-2 104 | T cruzi growth-3 inactive | NIH3T3 tox 45 | 3T3 cytotox 2 106
O=C(C[C@@H]1C[C@@H]2c3cc(NC(=O)Nc4ccc(C(F)(F)F)cc4)ccc3O[C@@H]2[C@H](CO)O1)NCc1ccc(Cl)cc1	T cruzi growth-1 166.4 | T cruzi growth-2 109.1 | T cruzi growth-3 inactive | NIH3T3 tox inactive | 3T3 cytotox 2 inactive
Cc1ccc(-c2cnc3c(c2)C(=O)N([C@H](C)CO)C[C@H](C)[C@@H](CN(C)Cc2ccccc2F)O3)cc1	T cruzi growth-1 108.9! | T cruzi growth-2 107.7 | T cruzi growth-3 inactive | NIH3T3 tox inactive | 3T3 cytotox 2 69.0
C[C@@H]1CN([C@H](C)CO)C(=O)Cc2cc(NC(=O)C3CC3)ccc2O[C@@H]1CN(C)S(=O)(=O)c1cn(C)cn1	none (no result: IDH1 R132H inh)
O=C(NCCCN1CCOCC1)[C@H]1N[C@H]2c3ccc(C4=CCCCC4)c(=O)n3C[C@H]2[C@@H]1CO	T cruzi growth-1 inconclusive (no result: IDH1 R132H inh) | T cruzi growth-2 inactive | T cruzi growth-3 inactive | NIH3T3 tox inactive | 3T3 cytotox 2 inactive
C[C@H](CO)N1C[C@H](C)[C@H](CN(C)C)Oc2cc(C#CC3CCCCC3)ccc2S1(=O)=O	T cruzi growth-1 98 | T cruzi growth-2 106 | T cruzi growth-3 inactive | NIH3T3 tox 48 | 3T3 cytotox 2 103
O=C(NCCN1CCN(C(=O)c2cccc(Br)c2)CC1)C(=O)Nc1ccc(F)cc1	none (no result: KDM4C inh, Pf Dd2 inh, T cruzi growth-1)

Assay outcomes (PubChem BioAssay)
